According to ChEMBL document CHEMBL1955724, “Synthesis, antimicrobial and anticancer activities of a novel series of diphenyl 1-(pyridin-3-yl)ethylphosphonates” (Bioorg Med Chem, 2012):
In brackets after ≈: the same amount, converted by molar mass.

Columns and labels:
MCF7 = assay: Cytotoxicity against human MCF7 cells after 72 hrs by sulforhodamine B assay; type: functional, cell-based; conditions: MCF7, 72 h
[1] = Toxicity in Artemia salina assessed as mortality after 72 hrs; type: organism-based; conditions: in vivo, read-out: LD50
How it was run: (§1)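 Artemia salina larvae, 20 per 5 mL saline vial, were exposed to compound at […]. Three replicates were run per concentration. Living larvae were counted after 72 h, with data as mean ± SD.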

[2] = Toxicity in Artemia salina assessed as mortality at 1000 ug/mL after 72 hrs; type: organism-based; conditions: in vivo, read-out: Activity; how it was run: as §1
Artemia salina = assay: (§2) Toxicity in Artemia salina assessed as mortality at 100 ug/mL after 72 hrs; type: organism-based; conditions: in vivo, 72 h; how it was run: as §1
[3] = Ratio of IC50 for human HepG2 cells to LD50 for Artemia salina
[4] = Ratio of IC50 for human MCF7 cells to LD50 for Artemia salina
Escherichia coli [5] = assay: Antibacterial activity against Escherichia coli NCIM2065 at 10 mg after 24 to 48 hrs by agar well diffusion method; type: functional; conditions: read-out: DIZ
How it was run: (§3)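 Cut-plug well assay: each well filled with 10 mg of powdered compound. Bacteria were on nutrient agar (peptone, beef extract, NaCl) at pH 7, and yeasts on Sabouraud agar (glucose, peptone) at pH 6.0. Plates were incubated at 30 °C for 24–48 h, and inhibition zone diameters were measured in triplicate.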

Staphylococcus aureus [6] = assay: Antibacterial activity against Staphylococcus aureus ATCC 25292 at 10 mg after 24 to 48 hrs by agar well diffusion method; type: functional; conditions: read-out: DIZ; how it was run: as §3
Bacillus subtilis [7] = assay: Antibacterial activity against Bacillus subtilis PC1219 at 10 mg after 24 to 48 hrs by agar well diffusion method; type: functional; conditions: read-out: DIZ; how it was run: as §3
Candida albicans [8] = assay: Antifungal activity against Candida albicans at 10 mg after 24 to 48 hrs by agar well diffusion method; type: functional; conditions: read-out: DIZ; how it was run: as §3
Saccharomyces cerevisiae [9] = assay: Antifungal activity against Saccharomyces cerevisiae at 10 mg after 24 to 48 hrs by agar well diffusion method; type: functional; conditions: read-out: DIZ; how it was run: as §3
Escherichia coli [10] = assay: Antibacterial activity against Escherichia coli NCIM2065 after 24 to 48 hrs by agar disc diffusion method; type: functional
How it was run: (§4)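 Filter-paper discs (5 mm) were impregnated with compound in DMSO at […]. Nutrient agar was seeded with 100 µL inoculum: 5 × 10^5 for bacteria, 4 × 10^4 for yeasts. Controls were ciprofloxacin discs for bacteria, amphotericin B discs for yeasts, and DMSO blanks. Plates were held at 37 °C for 24–48 h; zone diameter (mm) given as triplicate mean ± SD.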

Staphylococcus aureus [11] = assay: Antibacterial activity against Staphylococcus aureus ATCC 25292 after 24 to 48 hrs by agar disc diffusion method; type: functional; how it was run: as §4
Bacillus subtilis [12] = assay: Antibacterial activity against Bacillus subtilis PC1219 after 24 to 48 hrs by agar disc diffusion method; type: functional; how it was run: as §4
Candida albicans [13] = assay: Antifungal activity against Candida albicans after 24 to 48 hrs by agar disc diffusion method; type: functional; how it was run: as §4
Saccharomyces cerevisiae [14] = assay: Antifungal activity against Saccharomyces cerevisiae after 24 to 48 hrs by agar disc diffusion method; type: functional; how it was run: as §4
HepG2 = assay: Cytotoxicity against human HepG2 cells after 72 hrs by sulforhodamine B assay; type: functional, cell-based; conditions: HepG2, 72 h
[15] = as §2; type: organism-based; conditions: in vivo, read-out: Activity; how it was run: as §1

Row | SMILES | IC50 (MCF7) | LC50 at 72 h [1] | mortality at 72 h, 1000 ug/mL [2] | Activity (Artemia salina) | Ratio [3] | Ratio [4] | zone of inhibition at 10000 µg/disc (Escherichia coli [5]) | zone of inhibition at 10000 µg/disc (Staphylococcus aureus [6]) | zone of inhibition at 10000 µg/disc (Bacillus subtilis [7]) | zone of inhibition at 10000 µg/disc (Candida albicans [8]) | zone of inhibition at 10000 µg/disc (Saccharomyces cerevisiae [9]) | MIC (Escherichia coli [10]) | MIC (Staphylococcus aureus [11]) | MIC (Bacillus subtilis [12]) | MIC (Candida albicans [13]) | MIC (Saccharomyces cerevisiae [14]) | IC50 (HepG2) | mortality at 72 h, 100 ug/mL [15]
1 | CC(Nc1ccccc1)(c1cccnc1)P(=O)(Oc1ccccc1)Oc1ccccc1 (centres undefined) | 18.2 µg/mL (≈ 42.3 µM) | 915 µg/mL (≈ 2130 µM) | 60% | Non-toxic | 0.019 | 0.02 | 13 mm | 12 mm | 15 mm | 13 mm | 14 mm | 100 µg/mL (≈ 232 µM) | 10 µg/mL (≈ 23.2 µM) | 10 µg/mL (≈ 23.2 µM) | 10 µg/mL (≈ 23.2 µM) | 10 µg/mL (≈ 23.2 µM) | 17.3 µg/mL (≈ 40.2 µM) | –
2 | O=C(O)c1cn(C2CC2)c2cc(N3CCNCC3)c(F)cc2c1=O [CIPROFLOXACIN] | – | – | – | – | – | – | – | – | – | – | – | 5 µg/mL (≈ 15.1 µM) | 5 µg/mL (≈ 15.1 µM) | 5 µg/mL (≈ 15.1 µM) | – | – | – | –
3 | Cc1ccc(NC(C)(c2cccnc2)P(=O)(Oc2ccccc2)Oc2ccccc2)cc1 (centres undefined) | 20.2 µg/mL (≈ 45.4 µM) | 83 µg/mL (≈ 187 µM) | 10% | – | 0.16 | 0.243 | 22 mm | 19 mm | 15 mm | 17 mm | 16 mm | 10 µg/mL (≈ 22.5 µM) | 50 µg/mL (≈ 112 µM) | 10 µg/mL (≈ 22.5 µM) | 10 µg/mL (≈ 22.5 µM) | 10 µg/mL (≈ 22.5 µM) | 13.3 µg/mL (≈ 29.9 µM) | –
4 | C[C@@H]1[C@H](O)[C@@H](C)/C=C/C=C/C=C/C=C/C=C/C=C/C=C/[C@H](O[C@@H]2O[C@H](C)[C@@H](O)[C@H](N)[C@@H]2O)C[C@@H]2O[C@](O)(C[C@@H](O)C[C@@H](O)[C@H](O)CC[C@@H](O)C[C@@H](O)CC(=O)O[C@H]1C)C[C@H](O)[C@H]2C(=O)O [AMPHOTERICIN B] | – | – | – | – | – | – | – | – | – | – | – | – | – | – | 15 µg/mL (≈ 16.2 µM) | 15 µg/mL (≈ 16.2 µM) | – | –
5 | CC(Nc1ccc(O)cc1)(c1cccnc1)P(=O)(Oc1ccccc1)Oc1ccccc1 (centres undefined) | 19.6 µg/mL (≈ 43.9 µM) | 1000 µg/mL (≈ 2240 µM) | 60% | Non-toxic | 0.017 | 0.02 | 20 mm | 21 mm | 20 mm | 15 mm | 16 mm | 10 µg/mL (≈ 22.4 µM) | 10 µg/mL (≈ 22.4 µM) | 10 µg/mL (≈ 22.4 µM) | 10 µg/mL (≈ 22.4 µM) | 10 µg/mL (≈ 22.4 µM) | 17.1 µg/mL (≈ 38.3 µM) | –
6 | CC(NNc1ccccc1)(c1cccnc1)P(=O)(Oc1ccccc1)Oc1ccccc1 (centres undefined) | 19.4 µg/mL (≈ 43.6 µM) | 843 µg/mL (≈ 1890 µM) | 60% | Non-toxic | 0.02 | 0.023 | 32 mm | 28 mm | 26 mm | 26 mm | 27 mm | 10 µg/mL (≈ 22.4 µM) | 10 µg/mL (≈ 22.4 µM) | 10 µg/mL (≈ 22.4 µM) | 10 µg/mL (≈ 22.4 µM) | 10 µg/mL (≈ 22.4 µM) | 17.6 µg/mL (≈ 39.5 µM) | –
7 | CC(Nc1ccc(Cl)cc1)(c1cccnc1)P(=O)(Oc1ccccc1)Oc1ccccc1 (centres undefined) | 17.6 µg/mL (≈ 37.9 µM) | 38 µg/mL (≈ 81.7 µM) | 100% | – | 0.415 | 0.463 | 20 mm | 21 mm | 25 mm | 23 mm | 23 mm | 10 µg/mL (≈ 21.5 µM) | 10 µg/mL (≈ 21.5 µM) | 10 µg/mL (≈ 21.5 µM) | 10 µg/mL (≈ 21.5 µM) | 10 µg/mL (≈ 21.5 µM) | 15.8 µg/mL (≈ 34 µM) | 15%
